# Screening results: PubChem, several laboratories
# BB579 growth dn: growth inhibitors of yeast BB579 in restrictive medium, primary screen, yeast lifespan-shortening project, S. cerevisiae; OD615, 48 h; inhibition, % at 10 µM; 140,000 compounds, 0.51% hits;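 active = inhibition above a set limit, 3 SD over the mean compound inhibition, cut at about 44% in these data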
#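 Test system: S. cerevisiae DeaD strain BB579 yeast; Medium: restrictive CSMM-D medium; Compound: one dose, 10 µM compound with 0.25% DMSO; Incubation: 4 h cell preincubation, 48 h compound exposure, 30 °C humidified; Signal: OD at 615 nm; Benchmarks: amphotericin B at 10 µg/mL as positive control.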
# sdo1 growth: growth rescue of sdo1-depleted yeast, primary screen, S. cerevisiae, bone marrow failure model; S. cerevisiae sdo1-depleted JHY4D growth rescue, OD600 30 h; stronger effect = higher value; pdr5 snq2 efflux-pump mutant strain; z-score at 10 µM; 140,000 compounds, 0.21% hits; AID 817, 2007;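 active = z-score above 3 at both the 24 hr and the 30 hr optical density reads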
# sEH activator: soluble epoxide hydrolase activators, primary screen, biochemical, human sEH; 91,000 compounds, 0.04% hits; activation, % at 2 µM; purified human sEH enzymatic activity, activator screen; Bifunctional epoxide hydrolase 2 (Homo sapiens), P34913; in the data active = activation above about 37%
# Target sequence (P34913 whole entry, looked up): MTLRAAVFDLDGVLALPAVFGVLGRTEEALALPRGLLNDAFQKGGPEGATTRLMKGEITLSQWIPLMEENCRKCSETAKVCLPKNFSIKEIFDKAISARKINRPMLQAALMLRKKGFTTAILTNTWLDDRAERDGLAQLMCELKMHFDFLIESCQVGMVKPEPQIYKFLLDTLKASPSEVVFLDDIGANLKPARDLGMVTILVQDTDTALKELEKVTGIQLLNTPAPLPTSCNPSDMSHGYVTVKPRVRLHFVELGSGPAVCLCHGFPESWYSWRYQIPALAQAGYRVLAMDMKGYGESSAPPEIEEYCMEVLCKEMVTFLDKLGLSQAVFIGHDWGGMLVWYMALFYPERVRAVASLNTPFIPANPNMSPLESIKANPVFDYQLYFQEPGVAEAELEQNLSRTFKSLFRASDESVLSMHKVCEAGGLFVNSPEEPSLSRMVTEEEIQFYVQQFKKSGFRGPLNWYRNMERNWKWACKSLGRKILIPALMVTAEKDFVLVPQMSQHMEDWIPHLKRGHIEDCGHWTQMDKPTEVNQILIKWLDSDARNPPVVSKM
# Measles CPE: compounds protecting cells from measles virus cytopathic effect, primary screen, measles RdRp inhibitor project, single point, MLSMR library, absorbance; Measles virus-infected cells, CPE protection; protection (pct of control), % at 4 µM; 140,000 compounds, 1.5% hits; AID 841, 2007; in the data active = protection mostly above about 24%, no sharp cut-off; inactive = mostly below about 26%
# sEH inhibitor: soluble epoxide hydrolase inhibitors, primary screen, biochemical, human sEH. AID 707, 2007. recombinant human sEH enzymatic activity assay. 91,000 compounds, 0.34% hits. inhibition, % at 2 µM. Bifunctional epoxide hydrolase 2 (Homo sapiens), P34913; in the data active = inhibition above about 80%
# Yeast lifespan up: compounds extending yeast replicative lifespan, primary screen, S. cerevisiae, OD615; S. cerevisiae growth with nicotinamide; deaD strain in restrictive glucose medium; inhibition of the nicotinamide effect, % at 10 µM; 130,000 compounds, 0.68% hits;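 active = inhibition above a set limit, placed 3 SD over the median of all compounds, cut at about 26% in these data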
#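 Material: Modified budding yeast, DeaD strain | Medium: Restrictive glucose medium | Probe or stimulus: 1.5 mM nicotinamide | Dosing: Single dose 10 µM compound, 0.25% DMSO | Times: 48 h at 30 °C | Technique: OD615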
# Hits are given with their value; i = inactive; nt = not tested or not shown. Only some compounds are listed: those with a hit (about 3% of all), similar ones and a draw of the others.
SMILES,BB579 growth dn,sdo1 growth,sEH activator,Measles CPE,sEH inhibitor,Yeast lifespan up
CCc1cc(C=C(Cl)Cl)oc(=O)c1C,i,i,i,56.2,i,i
CC1=C(C)/C(=N\OS(=O)(=O)c2ccc(C)cc2)C=CC1=O,99.2,i,nt,i,nt,i
O=C(CCSCCc1ccccn1)Nc1c(F)c(F)c(F)c(F)c1F,i,i,nt,i,nt,27
C=CCn1c(C)cc(C(=O)CSc2n[nH]c(N)n2)c1C,i,i,i,i,i,i
COc1ccc(CNC(=O)/C=C/c2cc3c(cc2Br)OCO3)cc1,i,i,i,i,86,i
CC(C)Cn1c(-c2ccc(Cl)cc2)cnc1SCC(=O)N1CCOCC1,i,i,nt,95,nt,i
COc1cccc(-n2nnnc2S(C)(=O)=O)c1,74,i,i,i,i,i
CCN(CC(=O)Nc1cc(C)nn1-c1nc(C)cc(C)n1)Cc1ccccc1,i,i,i,i,i,i
CC1=C/C(=N\OS(=O)(=O)c2ccccc2)C(C(C)C)=CC1=O,100.0,i,nt,i,nt,i
C=CCNC(=S)NNC(=O)c1ccc(OCC)cc1,i,i,i,nt,i,i
CCCCCCNC(=O)C(C#N)c1nc2ccccc2nc1N1CCOCC1 (stereo not drawn),i,i,i,47,i,i
Cc1cc(C)cc(NC(=O)CSc2nnc(CNC(=O)c3cccs3)o2)c1,i,i,i,i,i,i
Cc1nn(-c2ccc(F)cc2)c(Cl)c1/C=C1\C(=O)Nc2ccccc21,i,i,nt,i,nt,i
O=C1CNC(=O)/C1=C/c1ccccc1,i,i,nt,i,nt,29
CC(=O)OC1=C(C#N)Cn2ccc3cccc1c32,i,i,i,57.5,i,i
C=CCNC(=S)Nc1ccc2nc(C)c(C)nc2c1,i,i,i,i,i,i
O=S(=O)(NCc1cccnc1)c1cccc2cccnc12,i,i,i,i,i,i
CCCc1ccc(Oc2cn[nH]c2-c2ccc(O)c(C)c2O)cc1,100,i,nt,i,nt,i
Cc1ccc(N=c2oc3cc(O)ccc3cc2C(N)=O)cc1,i,i,i,i,i,i
CCCc1ccc(Oc2c(-c3ccc(O)c(C)c3O)n[nH]c2C)cc1,99,i,nt,i,nt,i
O=c1[nH]c(NC2CCCCC2)c([N+](=O)[O-])c(=O)[nH]1,i,i,nt,28,nt,i
Cc1ccc(CCNC(=O)CCc2nc3ccccc3[nH]2)cc1,i,i,nt,i,nt,i
N#C/C(=C\c1ccc2c(c1)OCCO2)C(=O)NC1CCCCC1,i,i,nt,i,nt,i
CC1Cc2ccccc2N1C(=O)CSc1nnc(Cn2nnc3ccccc32)n1C (stereo not drawn),i,i,i,36.5,i,i
CCCCCC1CCC(C(=O)O)CC1 (stereo not drawn),52,i,i,i,i,i
SMILES,BB579 growth dn,sdo1 growth,sEH activator,Measles CPE,sEH inhibitor,Yeast lifespan up
O=C(Nc1nc(N2C(=O)c3ccccc3C2=O)n(-c2ccccc2)n1)c1ccc(Cl)cc1,i,i,i,i,i,i
CS/C(=N/S(=O)(=O)c1ccc(C)cc1)c1ccccc1,i,i,nt,18,nt,i
O=C(Cc1c(Sc2ccccc2)c2ccccc2n1Cc1ccccc1)NCCO,i,i,nt,i,nt,i
Cc1ccc(SCC(=O)OCn2nnc3ccccc3c2=O)cc1C,i,i,nt,i,nt,i
O=c1c(Cl)c(N/N=C/c2ccc(Cl)cc2)cnn1-c1ccccc1,i,i,nt,i,nt,i
COc1cc(/C=N/n2c(C)n[nH]c2=S)ccc1OCc1ccc(F)cc1,i,i,nt,122,nt,i
CCOc1nc(Nc2ccc(OC)c(Cl)c2)nc(OCC)n1,i,i,i,i,i,i
CCN(CC)c1ccc(C(=O)N/N=C(\C)c2ccc(OC)c(OC)c2)cc1,i,i,nt,i,nt,i
Cc1cc(C(F)(F)F)n(-c2nc(C(=O)Nc3ccccc3Oc3ccccc3)cs2)n1,i,i,i,i,i,i
CC(=O)NC(CCS(C)(=O)=O)C(=O)Nc1ccc(C)c(F)c1 (stereo not drawn),i,i,i,57,i,i
COc1cc2c(cc1NC(=O)CSc1cccc[n+]1[O-])oc1ccccc12,i,i,nt,i,nt,i
Oc1c(Cl)cc(Cl)cc1Sc1cc(Cl)cc(Cl)c1O,53.0,i,nt,i,nt,i
CN1CCN(c2nc3c(c(=O)[nH]c(=O)n3C)n2CC(N)=O)CC1,i,i,i,29,i,i
CCN(CC)S(=O)(=O)c1ccc(C(=O)NNC(=O)C2CCN(S(=O)(=O)c3ccc(Cl)cc3)CC2)cc1,i,i,nt,i,nt,i
CC1(C)CC(=O)C2=C(C1)N=c1s/c(=C/c3ccc(F)c(F)c3)c(=O)n1C2c1ccc(F)cc1 (stereo not drawn),i,i,37,i,i,i
CC(C)C(=O)NC(c1ccccc1)c1cc([N+](=O)[O-])c2cccnc2c1O (stereo not drawn),74,i,nt,i,nt,i
CC(C)n1nnnc1-c1cc(Cl)cc(Cl)c1,i,i,i,i,i,i
Cc1cc(C2C(C#N)=C(N)Oc3n[nH]c(C)c32)c(C)s1 (stereo not drawn),i,i,i,i,i,71.1
O=C(COC(=O)c1sc2ccccc2c1Cl)Nc1ncc(Cl)cc1Cl,i,i,nt,i,nt,i
Cc1c(C(=O)Nc2ccccc2)oc2c1C(=O)CC(C)(C)C2,i,i,i,i,i,i
CCNC(=S)N1CCC(NC(=O)C2CCCCC2)CC1,i,i,i,i,i,i
Cc1nn(C(C)c2n[nH]c(=S)n2-c2cccc(Cl)c2)c(C)c1[N+](=O)[O-] (stereo not drawn),i,i,i,i,i,nt
Cc1cccc(NC(=O)/C(C#N)=C\c2cccnc2)c1,i,i,i,i,i,i
Cc1c(C(c2ccc([N+](=O)[O-])cc2)c2c(C)n(C)n(-c3ccccc3)c2=O)c(=O)n(-c2ccccc2)n1C,i,i,i,i,i,i
N#Cc1ccc(C(=O)NCC(c2ccco2)N2CCCCC2)cc1 (stereo not drawn),i,i,i,46,i,i
SMILES,BB579 growth dn,sdo1 growth,sEH activator,Measles CPE,sEH inhibitor,Yeast lifespan up
O=C(Nc1nnc(-c2ccc(F)cc2)o1)c1cc(Cl)sc1Cl,66,i,nt,i,nt,i
O=C(O)c1ccc(CNCc2c(Cl)cccc2Cl)cc1,i,i,i,i,i,i
CCOc1ccc(-c2nnn(CC#N)n2)cc1OC,i,i,i,i,i,nt
CC(C)CNS(=O)(=O)c1ccc(CCC(=O)Nc2ccc3c(c2)OCCO3)cc1,i,i,i,i,i,i
Cc1cc(N2CCCC(C(=O)Nc3ccc4c(c3)CCC4)C2)n2ncnc2n1 (stereo not drawn),i,i,i,i,82,i
O=C(NCc1ccccn1)c1cn(-c2ccccc2)nc1-c1ccc(Cl)cc1,i,i,nt,i,nt,i
C[C@H](NC(=O)c1ccccc1Cl)C(=O)OC(C(=O)Nc1cc(C(F)(F)F)ccc1Cl)c1ccccc1 (stereo partly drawn),i,i,i,58,i,i
CCn1ncc(Br)c1C(=O)Nc1ccc(F)cc1F,i,i,i,i,i,i
